These results are taken from ChEMBL document CHEMBL3739335, “Phosphonooxymethyl Prodrug of Triptolide: Synthesis, Physicochemical Characterization, and Efficacy in Human Colon Adenocarcinoma and Ovarian Cancer Xenografts” (J Med Chem, 2015).

In series [1] the test system is Mus musculus. The experiment in a line: Toxicity in athymic nude mouse xenografted with human A2780 cells assessed as mortality at 0.6 to 0.9 mg/kg, po administered for 30 days. It is filed as organism-based. Conditions: in vivo, 720 h. A digest of the protocol: (§1)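 Female athymic nude mice, 7–9 weeks old, received 2.5 × 10^6 A2780 cells subcutaneously in the flank in 50% Matrigel/RPMI 1640. Mice were randomized at a mean tumor volume of 188 mm3, 10 per group. Daily oral gavage in USP saline (0.2 mL) for 30 days, dosed on group-mean body weight. Clinical signs, survival and body weights were recorded.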
(In general: In xenograft studies the graft and the host belong to different species.)

Series [2] in a line: Chemical stability of the compound in buffer assessed as compound remaining at pH 4 after 8 hrs by HPLC analysis. In kind it is physicochemical. Conditions: read-out: Stability.
Series [3] deals with Mus musculus. In words: Toxicity in athymic nude mouse xenografted with human HT-29 cells assessed as weight gain at 0.9 mg/kg, ip administered 14 days measured post last dose. Conditions: in vivo, 336 h. In kind it is organism-based. A digest of the protocol: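 Female athymic nude mice, 7–9 weeks old, received 1.74 × 10^6 HT-29 cells subcutaneously in the right flank in 50% Matrigel/McCoy's 5A. Randomized at 110 mm3, 10 per group. Intraperitoneal dosing in USP saline (0.2 mL) over a 28-day period on the stated schedule. Body weights were taken twice weekly; clinical signs and survival were recorded.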

A short description of series [4]: Chemical stability of the compound in buffer assessed as compound remaining at pH 6 after 24 hrs by HPLC analysis. In kind it is physicochemical. Conditions: read-out: Stability.
The nature of series [5]: Chemical stability of the compound in buffer assessed as pseudo-first-order rate constant at 40 degC at pH 7.4 by Arrhenius plot analysis. In kind it is physicochemical.
Series [6] in a line: Stability of the compound in simulated intestinal fluid assessed as compound remaining at pH 7.5 after 24 hrs by HPLC analysis. In kind it is ADME. Conditions: read-out: Stability. In short, it runs like this:
(§2)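 Drug incubated in simulated gastric fluid or simulated intestinal fluid and sampled at 0, 1, 2, 4, 8 and 24 h. Percent remaining was measured by reversed-phase C18 HPLC with photodiode-array detection, using a 20-min gradient of 10–70% acetonitrile against 10 mM sodium phosphate buffer at pH 7.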

A short description of series [7]: Chemical stability of the compound in buffer assessed as compound remaining at pH 7.4 after 1 hr by HPLC analysis. In kind it is physicochemical. Conditions: read-out: Stability.
A short description of series [8]: Chemical stability of the compound in buffer assessed as compound remaining at pH 2 after 4 hrs by HPLC analysis. In kind it is physicochemical. Conditions: read-out: Stability.
Series [9] in a line: Chemical stability of the compound in buffer assessed as compound remaining at pH 1 after 8 hrs by HPLC analysis. Conditions: read-out: Stability. It is filed as physicochemical.
Series [10] can be described thus: Chemical stability of the compound in buffer assessed as compound remaining at pH 2 after 24 hrs by HPLC analysis. In kind it is physicochemical. Conditions: read-out: Stability.
A short description of series [11]: Stability of the compound in simulated intestinal fluid assessed as compound remaining at pH 7.5 after 1 hr by HPLC analysis. It is filed as ADME. Conditions: read-out: Stability. A digest of the protocol: as §2
Series [12] can be described thus: Stability of the compound in simulated intestinal fluid assessed as compound remaining at pH 7.5 after 8 hrs by HPLC analysis. It is filed as ADME. Conditions: read-out: Stability. A digest of the protocol:
as §2

Series [13] relates to A2780. The experiment in a line: Antitumor activity against human A2780 cells xenografted in athymic nude mouse at 0.6 to 0.9 mg/kg, ip and po administered for 30 days. In kind it is functional, organism-based. In short, it runs like this:
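Female athymic nude mice, 7–9 weeks, implanted s.c. on right or left flank with 2.5 × 10^6 A2780 cells (ECACC, mycoplasma/rodent-pathogen tested) in 50% Matrigel/50% RPMI 1640; randomized at mean tumor 188 mm3, 10/group. Dosed daily for 30 days IP or by oral gavage in USP saline, 0.2 mL. Tumor volume by caliper (L × W2/2), tumor weight at necropsy, survival, body weight.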

Series [14] can be described thus: Shelf life of the compound in buffer assessed as time for 10% loss of compound at 25 degC at pH 7.4. In kind it is physicochemical. A digest of the protocol:
(§3)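 Pseudo-first-order kobsd at each temperature was fitted to an Arrhenius plot, which was extrapolated to 25 and 4 °C. t1/2 and t90 (time for 10% loss) were calculated from the extrapolated kobsd.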

Series [15] concerns Mus musculus. The experiment in a line: Toxicity in athymic nude mouse xenografted with human A2780 cells assessed as moribund condition at 1.2 mg/kg, po administered for 30 days. Conditions: in vivo, 720 h. In kind it is organism-based. A digest of the protocol: as §1
Series [16] is described as follows: Shelf life of the compound in buffer assessed as time for 10% loss of compound at 4 degC at pH 7.4. It is filed as physicochemical. In short, it runs like this: as §3

Calls of active or inactive are those of the source. The calls are words filed in the database; no cut-off is given here.

For the compound `CC(C)[C@]12O[C@H]1[C@@H]1O[C@]13[C@]1(O[C@H]1C[C@H]1C4=C(CC[C@@]13C)C(=O)OC4)[C@@H]2OCOP(=O)([O-])[O-].[Na+].[Na+]` [MINNELIDE], the Activity entry in series [1], in series [3] and in series [15] was “Toxic” each time. Further, the remaining at 8 h is 99% in [2], 39% in [9] and 99% in series [12]. The results for the remaining at 24 h in series [4], in series [6] and in [10] were 99%, 99% and 83%, respectively. Also, the K in series [5] stood at 0.000494 h⁻¹. In addition, the remaining at 1 h in series [7] and in series [11] was 100% each time. Also, in [8], the remaining at 4 h was 95%. In addition, in series [13], the outcome was Active. Further, the Time in series [14] worked out at 0.14 yr; in series [16] it was 1.9 yr.
